ChEMBL document CHEMBL1143930, “S-Euglobals: biomimetic synthesis, antileishmanial, antimalarial, and antimicrobial activities” (Bioorg Med Chem, 2008)
Converted amounts (≈) assume the structure as drawn. The source made the active and inactive calls. The calls are words filed in the database; no cut-off is given here.

Tests used:
Leishmania donovani = test: Antileishmanial activity against Leishmania donovani promastigotes after 48 hrs by Alamar blue assay; assay type: functional, organism-based
Procedure, shortened: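 L. donovani promastigotes were grown in RPMI 1640 with 10% fetal calf serum at 26 C. A 3-day-old culture was diluted to 5 × 10^5 promastigotes/mL, and drug dilutions were made directly in the cell suspension. After 48 h at 26 C, growth was read by Alamar Blue fluorescence (ex 544/em 590 nm). IC50 and IC90 came from percent growth versus concentration curves.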

Candida albicans = test: Antifungal activity against Candida albicans; assay type: functional, organism-based
Procedure, shortened: (§1)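 Modified NCCLS broth microdilution. Samples in DMSO were serially diluted in 0.9% saline and tested in duplicate. Inocula were matched to the 0.5 McFarland standard by absorbance at 630 nm, then diluted in broth. Growth, solvent and media controls were included. Plates were read at 630 nm before and after incubation, and IC50 was taken from percent growth versus concentration.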

Cryptococcus neoformans = test: Antifungal activity against Cryptococcus neoformans; assay type: functional, organism-based; procedure, shortened: as §1
Aspergillus fumigatus = test: Antifungal activity against Aspergillus fumigatus; assay type: functional, organism-based; procedure, shortened: as §1
SK-MEL [1] = test: Cytotoxicity against human SKMEL cells by neutral red assay up to 25 ug/mL; assay type: functional, cell-based
Procedure, shortened: (§2)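 Cells were seeded at 25,000 per well and incubated 24 h. Test samples were added at a range of concentrations, followed by a further 48 h incubation. Viable cells were quantified by Neutral Red uptake, and IC50 was read from dose curves of percent growth versus concentration.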

KB [2] = test: Cytotoxicity against human KB cells by neutral red assay up to 25 ug/mL; assay type: functional, cell-based; procedure, shortened: as §2
BT-549 [3] = test: Cytotoxicity against human BT549 cells by neutral red assay up to 25 ug/mL; assay type: functional, cell-based; procedure, shortened: as §2
SK-OV-3 [4] = test: Cytotoxicity against human SK-OV3 cells by neutral red assay up to 25 ug/mL; assay type: functional, cell-based; procedure, shortened: as §2
Vero [5] = test: Cytotoxicity against african green monkey Vero cells by neutral red assay up to 25 ug/mL; assay type: cell-based; conditions: chlorocebus sabaeus; procedure, shortened: as §2
[6] = Cytotoxicity against pig LLC-PK11 cells by neutral red assay up to 25 ug/mL; assay type: cell-based, Sus scrofa; procedure, shortened: as §2
SK-MEL [7] = test: Cytotoxicity against human SKMEL cells by neutral red assay; assay type: functional, cell-based; procedure, shortened: as §2
KB [8] = test: Cytotoxicity against human KB cells by neutral red assay; assay type: functional, cell-based; procedure, shortened: as §2
BT-549 [9] = test: Cytotoxicity against human BT549 cells by neutral red assay; assay type: functional, cell-based; procedure, shortened: as §2
SK-OV-3 [10] = test: Cytotoxicity against human SK-OV3 cells by neutral red assay; assay type: functional, cell-based; procedure, shortened: as §2
Vero [11] = test: Cytotoxicity against african green monkey Vero cells by neutral red assay; assay type: cell-based; conditions: chlorocebus sabaeus; procedure, shortened: as §2
[12] = Cytotoxicity against pig LLC-PK11 cells by neutral red assay; assay type: cell-based; conditions: Sus scrofa; procedure, shortened: as §2
Staphylococcus aureus = test: Antibacterial activity against methicillin-resistant Staphylococcus aureus; assay type: functional, organism-based
Procedure, shortened: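 Modified NCCLS broth microdilution. Samples in DMSO serially diluted in 0.9% saline, tested in duplicate. Inoculum set against 0.5 McFarland standard by absorbance at 630 nm, then diluted in broth. Growth, solvent and media controls included. Plates read at 630 nm before and after incubation. IC50 from percent growth vs concentration; MIC = lowest concentration with no detectable growth.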

Plasmodium falciparum [13] = test: Antimalarial activity against chloroquine-sensitive Plasmodium falciparum D6 by LDH release assay; assay type: functional, organism-based
Procedure, shortened: (§3)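 Infected red cells (W2 or D6), 2% parasitemia, 2% hematocrit, in RPMI 1640 with 10% human serum and 60 µg/mL amikacin, exposed to serial sample dilutions. Incubated 72 h at 37 C under 90% N2/5% O2/5% CO2. Parasite LDH measured with Malstat reagent (30 min, room temperature), then NBT/PES 1 h in dark, stopped with 5% acetic acid, read at 650 nm. IC50 from dose-response curves.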

Plasmodium falciparum [14] = test: Antimalarial activity against chloroquine-resistant Plasmodium falciparum W2 by LDH release; assay type: functional, organism-based; procedure, shortened: as §3

## CC(C)CC(=O)c1c(O)c(C=O)c2c(c1O)C[C@H]1C[C@H]3C[C@H](C3(C)C)[C@@]1(C)O2 [EUGLOBAL G2]
Leishmania donovani
  IC50: 3.6 µg/mL (≈ 9.31 µM)

## N=C(N)c1ccc(OCCCCCOc2ccc(C(=N)N)cc2)cc1 [PENTAMIDINE]
Leishmania donovani
  IC50: 1.2 µg/mL (≈ 3.52 µM)
  IC90: 6 µg/mL (≈ 17.6 µM)

## CC(C)CC(=O)c1c(O)c2c(c(C(=O)CC(C)C)c1O)O[C@@]1(C)[C@H](CC[C@H]3[C@@H]1C3(C)C)C2
Leishmania donovani
  Activity: inactive
Candida albicans
  Activity: inactive
Cryptococcus neoformans
  Activity: inactive
Aspergillus fumigatus
  Activity: inactive
SK-MEL [1]
  Activity: inactive
KB [2]
  Activity: inactive
BT-549 [3]
  Activity: inactive
SK-OV-3 [4]
  Activity: inactive
Vero [5]
  Activity: Not Active
[6]
  Activity: Not Active

## CC(C)CC(=O)c1c(O)c(C=O)c2c(c1O)C[C@H]1C[C@H]3C[C@H](C3(C)C)[C@@]1(CCO)O2
Leishmania donovani
  IC50: 9.5 µg/mL (≈ 22.8 µM)
  IC90: 33 µg/mL (≈ 79.2 µM)
SK-MEL [7]
  IC50: 25 µg/mL (≈ 60 µM)
KB [8]
  IC50: 20 µg/mL (≈ 48 µM)
BT-549 [9]
  IC50: 18.5 µg/mL (≈ 44.4 µM)
SK-OV-3 [10]
  IC50: 25 µg/mL (≈ 60 µM)
Vero [11]
  IC50: 20 µg/mL (≈ 48 µM)
[12]
  IC50: 25 µg/mL (≈ 60 µM)
Staphylococcus aureus
  IC50: 1 µg/mL (≈ 2.4 µM)
  MIC: 5 µg/mL (≈ 12 µM)
Candida albicans
  Activity: inactive
Cryptococcus neoformans
  Activity: inactive
Aspergillus fumigatus
  Activity: inactive

## COc1cccc2c1C(=O)c1c(O)c3c(c(O)c1C2=O)C[C@@](O)(C(=O)CO)C[C@@H]3O[C@H]1C[C@H](N)[C@H](O)[C@H](C)O1 [DOXORUBICIN]
SK-MEL [7]
  IC50: 0.6 µg/mL (≈ 1.1 µM)
KB [8]
  IC50: 0.9 µg/mL (≈ 1.66 µM)
BT-549 [9]
  IC50: 0.6 µg/mL (≈ 1.1 µM)
SK-OV-3 [10]
  IC50: 0.75 µg/mL (≈ 1.38 µM)
[12]
  IC50: 0.5 µg/mL (≈ 0.92 µM)

## CC(C)CC(=O)c1c(O)c(C=O)c2c(c1O)C[C@H]1C[C@H]3C[C@H](C3(C)C)[C@@]1(CO)O2
Leishmania donovani
  IC50: 18 µg/mL (≈ 44.7 µM)
  IC90: 39 µg/mL (≈ 96.9 µM)
BT-549 [9]
  IC50: 23 µg/mL (≈ 57.1 µM)
Staphylococcus aureus
  IC50: 2.5 µg/mL (≈ 6.21 µM)
Candida albicans
  Activity: inactive
Cryptococcus neoformans
  Activity: inactive
Aspergillus fumigatus
  Activity: inactive
SK-MEL [1]
  Activity: inactive
KB [2]
  Activity: inactive
SK-OV-3 [4]
  Activity: inactive
Vero [5]
  Activity: Not Active
[6]
  Activity: Not Active

## CC(C)CC(=O)c1c(O)c2c(c(C(=O)CC(C)C)c1O)O[C@@]1(C)[C@@H](C2)C[C@H]2C[C@@H]1C2(C)C
Leishmania donovani
  Activity: inactive
Candida albicans
  Activity: inactive
Cryptococcus neoformans
  Activity: inactive
Aspergillus fumigatus
  Activity: inactive
SK-MEL [1]
  Activity: inactive
KB [2]
  Activity: inactive
BT-549 [3]
  Activity: inactive
SK-OV-3 [4]
  Activity: inactive
Vero [5]
  Activity: Not Active
[6]
  Activity: Not Active

## C[C@@H]1CC[C@H]2[C@@H](C)C(=O)O[C@@H]3O[C@@]4(C)CC[C@@H]1[C@]32OO4 [ARTEMISININ]
Plasmodium falciparum [13]
  IC50: 0.014 µg/mL (≈ 0.0496 µM)
Plasmodium falciparum [14]
  IC50: 0.0075 µg/mL (≈ 0.0266 µM)

## CC(C)CC(=O)c1c(O)c2c(c(C(=O)CC(C)C)c1O)O[C@@]1(CCO)[C@@H](C2)C[C@H]2C[C@@H]1C2(C)C
Leishmania donovani
  Activity: inactive
BT-549 [9]
  IC50: > 25 µg/mL
Candida albicans
  Activity: inactive
Cryptococcus neoformans
  Activity: inactive
Aspergillus fumigatus
  Activity: inactive
SK-MEL [1]
  Activity: inactive
KB [2]
  Activity: inactive
SK-OV-3 [4]
  Activity: inactive
Vero [5]
  Activity: Not Active
[6]
  Activity: Not Active

## CC(C)CC(=O)c1c(O)c(C=O)c2c(c1O)C[C@H]1CC[C@H]3[C@H](C3(C)C)[C@@]1(C)O2
Leishmania donovani
  IC50: 2.4 µg/mL (≈ 6.21 µM)
  IC90: 8 µg/mL (≈ 20.7 µM)
BT-549 [9]
  IC50: > 25 µg/mL
SK-OV-3 [10]
  IC50: > 25 µg/mL
[12]
  IC50: > 25 µg/mL
Candida albicans
  Activity: inactive
Cryptococcus neoformans
  Activity: inactive
Aspergillus fumigatus
  Activity: inactive
SK-MEL [1]
  Activity: inactive
KB [2]
  Activity: inactive
Vero [5]
  Activity: Not Active
